For test [1], the target named is T1, P2X purinoceptor 7 (Homo sapiens) (UniProt Q99572).
T1 sequence (whole entry): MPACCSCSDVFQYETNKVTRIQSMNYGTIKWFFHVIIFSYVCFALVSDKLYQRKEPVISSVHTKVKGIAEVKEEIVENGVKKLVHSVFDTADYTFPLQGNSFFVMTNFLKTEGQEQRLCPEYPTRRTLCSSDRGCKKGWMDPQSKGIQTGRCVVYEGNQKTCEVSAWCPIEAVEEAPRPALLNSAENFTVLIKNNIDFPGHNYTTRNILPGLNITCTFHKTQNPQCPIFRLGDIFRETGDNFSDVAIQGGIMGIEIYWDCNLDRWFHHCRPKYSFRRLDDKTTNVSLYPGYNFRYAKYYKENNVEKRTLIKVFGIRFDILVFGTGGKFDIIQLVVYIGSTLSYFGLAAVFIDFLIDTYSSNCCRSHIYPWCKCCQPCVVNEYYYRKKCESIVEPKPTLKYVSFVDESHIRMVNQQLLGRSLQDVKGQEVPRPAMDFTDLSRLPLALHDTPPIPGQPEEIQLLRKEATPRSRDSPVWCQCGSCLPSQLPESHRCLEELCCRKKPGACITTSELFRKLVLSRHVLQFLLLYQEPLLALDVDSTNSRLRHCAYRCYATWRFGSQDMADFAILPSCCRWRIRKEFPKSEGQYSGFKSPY
The test can be described thus: Antagonist activity at human P2X7 receptor expressed in HEK293 cells assessed as reduction in benzoyl-ATP-induced intracellular Ca2+ level by Fura-2 dye based fluorescence assay. It is filed as cell-based. The settings on record: filed as antagonist. Put shortly:
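hP2X7-HEK293 cells 24–48 h after seeding, loaded with Fura-2-AM 8 μM for 1 h, then washed in Mg²⁺-free Tyrode (2 mM CaCl₂, pH 7.4) for 15–30 min with compound present. Excitation 340/380 nm, emission 520 nm. Basal recording, then BzATP injected (100 μM final). [Ca²⁺]c from Grynkiewicz equation. Blockade as percent of BzATP peak in Tyrode-only wells; triplicates.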

Test [2] concerns the target T1, P2X purinoceptor 7 (Homo sapiens). The experiment in a line: Antagonist activity at human P2X7 receptor expressed in HEK293 cells assessed as reduction in benzoyl-ATP-induced YO-PRO-1 dye uptake at 10 uM pre-incubated for 20 mins before YO-PRO-1 addition and measured after 25 mins by fluorescence plate reader analysis relative to control. It is filed as cell-based. As to conditions: time 45.0 min. Put shortly: (§1)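 Stably transfected hP2X7-HEK293 cells, 48 h after seeding, in Mg²⁺-free Krebs-HEPES (0.2 mM CaCl₂, pH 7.4). Compound preincubation 20 min, then YO-PRO-1 2 μM, then BzATP 30 μM. Fluorescence at 485/520 nm read for 25 min. Each well normalized to Fmax (0.5% Triton X-100) and Fmin (2 M MnCl₂): F = (Fx − F0)/(Fmax − Fmin). Triplicates from three cultures. IC50 is the concentration halving BzATP-induced uptake.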

For test [3] the target is unchanged. The experiment in a line: Antagonist activity at human P2X7 receptor expressed in Xenopus laevis oocytes assessed as reduction in ATP-induced channel currents at 100 uM by TEVC electrophysiology assay relative to control. Format: cell-based. The settings on record: Oocyte. Put shortly: (§2)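 Oocytes injected with 50 nL His-tagged hP2X7 cRNA (0.5 mg/mL), kept 1–2 days at 16–18 °C. Recorded in low divalent-cation solution (90 mM NaCl, 0.5 mM CaCl₂, 5 mM HEPES) at −70 mV. ATP 300 μM for 2 s after 3 min static compound incubation. Current normalized to control amplitude. Triplicates from three oocytes, two frogs.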

In a further test the target is T2, P2X purinoceptor 7 (Homo sapiens, UniProt Q99572).
T2 sequence (Q99572 whole entry): T1 sequence (whole entry)
The experiment in a line: Antagonist activity at human P2X7 receptor expressed in HEK293 cells assessed as reduction in benzoyl-ATP-induced YO-PRO-1 dye uptake pre-incubated for 20 mins before YO-PRO-1 addition and measured after 25 mins by fluorescence plate reader analysis relative to control. It is filed as cell-based. Put shortly:
as §1

The subject of a further test is Peritoneal macrophage. The test can be described thus: Inhibition of Il-1beta production in LPS-stimulated C57BL/6 mouse peritoneal macrophages pre-incubated for 15 mins followed by ATP addition for 30 mins by ELISA method. Format: functional, tissue-based. As to conditions: time 45.0 min. Put shortly: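 Thioglycolate-elicited peritoneal macrophages from 6–8-week male C57BL/6 mice, 3 × 10⁵ cells/well. Primed 4 h with LPS 1 μg/mL (E. coli 026:B6), then serum-free DMEM with compound for 15 min, then ATP for 30 min. Supernatant IL-1β measured by ELISA, expressed as percent of ATP-only control. Triplicates from three mice.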

Test [4] addresses T1, P2X purinoceptor 7 (Homo sapiens). The experiment in a line: Antagonist activity at human P2X7 receptor expressed in HEK293 cells assessed as reduction in benzoyl-ATP-induced YO-PRO-1 dye uptake at 1 uM pre-incubated for 20 mins before YO-PRO-1 addition and measured after 25 mins by fluorescence plate reader analysis relative to control. It is filed as cell-based. The settings on record: filed as antagonist, time 45.0 min. Put shortly: as §1

Test [5] has the same target. The test can be described thus: Antagonist activity at human P2X7 receptor expressed in Xenopus laevis oocytes assessed as reduction in ATP-induced channel currents at 1 uM by TEVC electrophysiology assay relative to control. It is filed as cell-based. The settings on record: Oocyte, filed as antagonist. Put shortly: as §2

In ChEMBL document CHEMBL4706687, “Synthesis and Pharmacological Evaluation of Novel Non-nucleotide Purine Derivatives as P2X7 Antagonists for the Treatment of Neuroinflammation” (J Med Chem, 2021) one finds inhibition and IC50 data, which are given here for 30 molecules.

As usually defined, the inhibition is the percentage by which the read-out fell short of the control. By IC50 is commonly meant the point on the concentration scale where inhibition reaches its midpoint.

The source made the active and inactive calls. The rule behind the calls is not given here.

As for `O=C(Cn1cnc2c(-c3ccccc3)ncnc21)c1ccc(Cl)cc1Cl`, the inhibition entry in test [1] is “Active”. Also, the inhibition is 62% in test [2] (filed as antagonist) and 11% in test [3]. The IC50 at P2X purinoceptor 7 came to 6 µM.
Consider `CNc1nc(Cl)nc2c1ncn2S(=O)(=O)c1ccccc1Cl`, for which the inhibition in test [2] turned out to be 4%; in test [3], 2%.
`Cn1c(=O)c2c(ncn2CC(=O)c2ccc(Cl)cc2Cl)n(C)c1=O`: the inhibition amounted to 0% in test [2] and 10% in test [3].
For the molecule `Cn1c(=O)c2c(ncn2S(=O)(=O)c2ccc(F)cc2Cl)n(C)c1=O`, the inhibition in test [2] was found to be 20%. Further, the inhibition result in test [3] was “inactive”.
For `O=S(=O)(c1ccccc1Cl)n1cnc2c(Cl)nc(Cl)nc21`, the results for the inhibition in test [2] (filed as antagonist) and in test [3] were 46% and 2%, respectively. Besides, at P2X purinoceptor 7, the IC50 was determined as 10.2 µM.
In the case of `Cn1c(=O)c2c(ncn2S(=O)(=O)c2cc(Cl)ccc2Cl)n(C)c1=O`, the inhibition in test [2] worked out at 4%. For the same molecule, the inhibition entry in test [3] was “inactive”.
`COc1ncnc2c1ncn2S(=O)(=O)c1ccccc1Cl`: the inhibition result in test [2] was “inactive”. The inhibition in test [3] amounted to 8%.
For `O=C(Cn1cnc2c(I)nc(Cl)nc21)c1ccc(Cl)cc1Cl` the same measures were 14% and 6%.
As for `Nc1nc(Cl)c2ncn(CC(=O)c3ccc(Cl)cc3Cl)c2n1`, the inhibition in test [2] was 4%; in test [3] it was 6%.
Take `Cn1c(=O)c2c(ncn2S(=O)(=O)c2ccccc2Cl)n(C)c1=O`: the values for the inhibition result (in the test on Peritoneal macrophage; in test [2] (filed as antagonist); in test [3]) were “Dose-dependent effect”, 52% and 28%, respectively. Further, the IC50 on P2X purinoceptor 7 is 10 µM.
`Cn1cnc2c1c(=O)n(C(=O)c1ccccc1Cl)c(=O)n2C`: the inhibition in test [2] and in test [3] was 5% each time.
As to `Cn1cnc2c(=O)n(Cc3ccccc3Cl)c(Cl)nc21`, the inhibition turned out to be 16% in test [2] and 9% in test [3].
With `Cn1c(=O)c2c(ncn2S(=O)(=O)c2ccc(F)cc2)n(C)c1=O`, in test [2], the inhibition is 10%. In test [3], the inhibition entry was “inactive”.
As for `Cn1c(=O)c2c(ncn2S(=O)(=O)c2ccc(F)cc2F)n(C)c1=O`, the results for the inhibition in test [2] and in test [3] were 7% and 1%, respectively.
For the molecule `COc1ncnc2c1ncn2C(=O)c1ccccc1Cl`, the inhibition in test [2] was 1%; in test [3], 0%.
As to `Cn1c(=O)c2c(ncn2S(=O)(=O)c2ccc(C(F)(F)F)cc2Cl)n(C)c1=O`, the inhibition in test [2] amounted to 5%. Besides, the inhibition entry in test [3] was “inactive”.
`O=S(=O)(c1ccccc1Cl)n1cnc2c(Cl)ncnc21`: the inhibition in test [2] was 17%; in test [3] it was 9%.
Take `Cn1cnc2c1c(=O)n(CC(=O)c1ccc(Cl)cc1Cl)c(=O)n2C`: the inhibition entry in test [2] was “inactive”. Further, the inhibition in test [3] was 2%.
Take `CNc1nc(Cl)nc2c1ncn2CC(=O)c1ccc(Cl)cc1Cl`: the inhibition in test [2] was 2%; in test [3] it was 5%.
With `O=C(Cn1cnc2c(Cl)nc(Cl)nc21)c1ccc(Cl)cc1Cl`, the inhibition was 41% in test [2] (filed as antagonist) and 24% in test [3]. The IC50 on P2X purinoceptor 7 is 13 µM.
For `O=C(Cn1cnc2c(Cl)nc(F)nc21)c1ccc(Cl)cc1Cl`, the inhibition turned out to be 27% in test [2] and 24% in test [3].
`Cc1cc(F)ccc1S(=O)(=O)n1cnc2c1c(=O)n(C)c(=O)n2C`: the inhibition in test [2] amounted to 23%. Also, in test [3], the inhibition result is “inactive”.
For the molecule `Cn1c(=O)c2c(ncn2S(=O)(=O)c2ccc(Cl)cc2Cl)n(C)c1=O`, the inhibition in test [2] worked out at 7%; in test [3], 9%.
Take `O=C(c1ccccc1Cl)n1cnc2c(Cl)ncnc21`: the figures for the inhibition in test [2] and in test [3] were 7% and 5%, respectively.
As to `O=C(NCC1(N2CCN(c3ccccc3)CC2)CCOCC1)c1cccnc1Sc1ccccc1`, the results for the inhibition in test [4] and in test [5] were 56% and 49%, respectively.
As for `Nc1nc(Cl)c2ncn(S(=O)(=O)c3ccccc3Cl)c2n1`, the inhibition in test [2] came to 9%. Also, the inhibition result in test [3] was “inactive”.
In the case of `O=C(Cn1cnc2c(Cl)ncnc21)c1ccc(F)cc1`, the inhibition is 34% in test [2] and 7% in test [3].
With `O=C(CCn1cnc2c(Cl)ncnc21)c1ccc(Cl)cc1Cl`, the figures for the inhibition in test [2] and in test [3] were 19% and 6%, respectively.
As to `O=C(Cn1cnc2c(Cl)ncnc21)c1ccc(Cl)cc1`, the figures for the inhibition in test [2] (filed as antagonist) and in test [3] were 55% and 11%, respectively. The IC50 on P2X purinoceptor 7 came out at 10 µM.
As to `COc1ncnc2c1ncn2CC(=O)c1ccc(Cl)cc1Cl`, the inhibition was 25% in test [2] and 14% in test [3].
